# Measurements from different studies.
# Compare with care: the assays were run in different laboratories. pEC50, pIC50: −log10 of the molar value.
# Observed: cell growth or viability
Structure (SMILES),cell line,test,conditions,measurement,value
COc1ccc(-c2ccc(-c3ccc(C(=N)N)nc3)s2)cc1,LOX IMVI,SRB,,GI50,1.88 µM
CC(C)Nc1ccnc(Nc2cccc(-c3ccccc3)c2)n1,MV4-11,ATP luminescence,72 h,pEC50,5.40
COC(=O)c1c(C)ncn1CC(c1c[nH]c2ccc(C)cc12)c1c[nH]c2ccc(C)cc12,human Fibroblast,MTS,"20 µM, 24 h",inhibition,13.8%
COC(=O)c1cccc(-c2cccc(Nc3nccc(NC(C)C)n3)c2)c1,MV4-11,ATP luminescence,72 h,pEC50,5.31
CCCCCCCCCCCCCCCCOP(=O)([O-])OCC[N+](C)(C)C,human Fibroblast,MTS,"20 µM, 24 h",inhibition,46.2%
CCN(CC)CCOC(=O)C1(c2ccc([N+](=O)[O-])cc2)CCCC1,HN-6,,72 h,pIC50,< 4.70
COc1cc(-c2ccc(-c3ccc(C(=N)N)nc3)s2)cc(OC)c1OC,LOX IMVI,SRB,,GI50,1.87 µM
N#Cc1ccc(COC[C@H]2O[C@@H](n3c(NCc4ccc(Cl)c(Cl)c4)nc4c(N)ncnc43)[C@H](O)[C@@H]2O)cc1,HN-6,,72 h,pIC50,5.31
CNC(=O)COc1cc2cc(Nc3nc(N4CCC(C(=O)NCCCCCCCNC(=O)C[C@@H]5N=C(c6ccc(Cl)cc6)c6c(sc(C)c6C)-n6c(C)nnc65)CC4)ncc3Cl)cc(OC)c2n(C)c1=O,human Fibroblast,,72 h,pEC50,~6.33
CC(C)Nc1ccnc(Nc2cccc(C(C)(C)C)c2)n1,MV4-11,ATP luminescence,72 h,pEC50,< 4.89
COC(=O)c1c(C)ncn1CC(c1cn(C)c2ccccc12)c1cn(C)c2ccccc12,human Fibroblast,MTS,"20 µM, 24 h",inhibition,5.1%
CC(C)=CCC[C@](C)(O)[C@H]1CC[C@]2(C)[C@@H]1[C@H](O)C[C@@H]1[C@@]3(C)CC[C@H](O[C@@H]4O[C@H](CO)[C@@H](O)[C@H](O)[C@H]4O[C@@H]4O[C@H](CO)[C@@H](O)[C@H](O)[C@H]4O)C(C)(C)[C@@H]3CC[C@]12C,BEAS-2B,MTT,72 h,IC80,> 100 µM
CC(C)Nc1ccnc(Nc2cccc(-c3ccncc3)c2)n1,MV4-11,ATP luminescence,72 h,pEC50,< 4.82
COC(=O)c1c(C)ncn1CC(c1c[nH]c2ccccc12)c1c[nH]c2ccccc12,human Fibroblast,MTS,"20 µM, 24 h",inhibition,12%
COC(C)(C)CCC[C@](C)(O)[C@H]1CC[C@]2(C)[C@@H]1[C@H](O)C[C@@H]1[C@@]3(C)CC[C@H](O)C(C)(C)[C@@H]3CC[C@]12C,BEAS-2B,MTT,72 h,IC80,> 100 µM
CC(C)(CO)Cn1nc(-c2ccc3cc(OC4CC4)ccc3c2)c2c(N)ncnc21,CRL8155,,,GI50,> 10 µM
CC[C@H](C)Nc1ccnc(Nc2cccc(-c3cccnc3)c2)n1,MV4-11,ATP luminescence,72 h,pEC50,7.19
